Source: ChEMBL document CHEMBL1155372, “Design and synthesis of novel deoxybenzoin derivatives as FabH inhibitors and anti-inflammatory agents” (Bioorg Med Chem Lett, 2010)
≈ marks a conversion by molar mass, not a printed value. Calls of active or inactive are those of the source. The rule behind the calls is not given here.

Experiments:
Escherichia coli = assay: Antibacterial activity against Escherichia coli ATCC 35218; type: functional
Aspergillus niger = assay: Antifungal activity against Aspergillus niger ATCC 16404; type: functional
Staphylococcus aureus = assay: Antibacterial activity against Staphylococcus aureus ATCC 6538; type: functional
Candida albicans = assay: Antifungal activity against Candida albicans ATCC 10231; type: functional
Pseudomonas aeruginosa = assay: Antibacterial activity against Pseudomonas aeruginosa ATCC 2785; type: functional
Trichophyton rubrum = assay: Antifungal activity against Trichophyton rubrum ATCC 10218
Bacillus subtilis = assay: Antibacterial activity against Bacillus subtilis ATCC 6633; type: functional
[1] = Inhibition of Escherichia coli FabH expressed after 25 mins by liquid scintillation counting
AGS [2] = assay: Cytotoxicity against human AGS cells at 15 to 60 umol/L after 48 hrs by MTT assay; type: cell-based
In short: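 AGS gastric cells incubated with test agent at serial concentrations of 15, 30 and 60 μmol L⁻¹. Viability read by MTT assay 48 h later. Values are means ± SEM of 4–6 experiments.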

AGS [3] = assay: Inhibition of Escherichia coli-stimulated IL-8 production in human AGS cells at 15 to 60 umol/L after 12 hrs by ELISA; type: functional, cell-based
In short: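 AGS gastric mucosal cells stimulated with Escherichia coli water extract to induce IL-8 production, with agent added at 15, 30 and 60 μmol L⁻¹. IL-8 released was measured in pg mL⁻¹ and compared with extract-stimulated control. Values are means ± SEM of 3–5 experiments.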

SMILES	MIC (Escherichia coli) [µg/mL]	MIC (Aspergillus niger) [µg/mL]	MIC (Staphylococcus aureus) [µg/mL]	MIC (Candida albicans) [µg/mL]	MIC (Pseudomonas aeruginosa) [µg/mL]	MIC (Trichophyton rubrum) [µg/mL]	MIC (Bacillus subtilis) [µg/mL]	IC50 [1] [µM]	Activity (AGS [2])	inhibition (AGS [3])
Oc1ccc(/C(Cc2ccc(Cl)cc2)=N\c2ccc(Cl)cc2)cc1O	6.25 (≈ 16.8 µM)	> 50	50 (≈ 134 µM)	> 50	6.25 (≈ 16.8 µM)	> 50	50 (≈ 134 µM)	–	–	–
Oc1ccc(/C(Cc2ccc(Cl)cc2)=N\c2ccc(Cl)cc2)c(O)c1	0.78 (≈ 2.1 µM)	> 50	25 (≈ 67.2 µM)	> 50	1.56 (≈ 4.2 µM)	> 50	25 (≈ 67.2 µM)	1.8	Non-toxic	–
O=[N+]([O-])c1ccc(/N=C(/Cc2ccc(Cl)cc2)c2ccc(O)c(O)c2O)cc1	50 (≈ 125 µM)	> 50	50 (≈ 125 µM)	> 50	50 (≈ 125 µM)	> 50	50 (≈ 125 µM)	–	–	–
Cc1ccc(/N=C(/Cc2ccc(F)cc2)c2ccc(O)c(O)c2)cc1	25 (≈ 74.5 µM)	> 50	12.5 (≈ 37.3 µM)	> 50	50 (≈ 149 µM)	> 50	25 (≈ 74.5 µM)	–	–	–
O=C(Cc1ccc(F)cc1)c1ccc(O)c(O)c1	–	> 50	–	> 50	–	> 50	–	–	–	–
O=[N+]([O-])c1ccc(/N=C(/Cc2ccc(F)cc2)c2ccc(O)c(O)c2)cc1	25 (≈ 68.2 µM)	> 50	50 (≈ 136 µM)	> 50	25 (≈ 68.2 µM)	> 50	50 (≈ 136 µM)	–	–	–
NC[C@H]1O[C@H](O[C@H]2[C@H](O)[C@@H](O[C@H]3O[C@H](CO)[C@@H](O)[C@H](N)[C@H]3O)[C@H](N)C[C@@H]2N)[C@H](N)[C@@H](O)[C@@H]1O [BEKANAMYCIN]	3.12 (≈ 6.46 µM)	–	1.56 (≈ 3.23 µM)	–	3.12 (≈ 6.46 µM)	–	0.39 (≈ 0.807 µM)	–	–	–
Cc1ccc(/N=C(/Cc2ccc(Cl)cc2)c2ccc(O)cc2O)cc1	12.5 (≈ 35.5 µM)	> 50	12.5 (≈ 35.5 µM)	> 50	12.5 (≈ 35.5 µM)	> 50	25 (≈ 71.1 µM)	15.1	–	–
Oc1ccc(/C(Cc2ccc(Cl)cc2)=N\c2ccc(Br)cc2)c(O)c1	3.12 (≈ 7.5 µM)	> 50	25 (≈ 60 µM)	> 50	3.12 (≈ 7.5 µM)	> 50	12.5 (≈ 30 µM)	9.1	–	–
O=C(Cc1ccc(F)cc1)c1ccc(O)cc1O	–	> 50	–	> 50	–	> 50	–	–	–	–
O=[N+]([O-])c1ccc(/N=C(/Cc2ccc(F)cc2)c2ccc(O)c(O)c2O)cc1	25 (≈ 65.4 µM)	> 50	25 (≈ 65.4 µM)	> 50	25 (≈ 65.4 µM)	> 50	50 (≈ 131 µM)	–	–	–
Oc1ccc(/N=C(/Cc2ccc(Cl)cc2)c2ccc(O)cc2O)cc1	6.25 (≈ 17.7 µM)	> 50	> 50	> 50	12.5 (≈ 35.3 µM)	> 50	25 (≈ 70.7 µM)	20.5	–	–
Oc1ccc(/N=C(/Cc2ccc(F)cc2)c2ccc(O)c(O)c2O)cc1	25 (≈ 70.8 µM)	> 50	50 (≈ 142 µM)	> 50	50 (≈ 142 µM)	> 50	50 (≈ 142 µM)	63.4	–	–
O=C(Cc1ccc(Cl)cc1)c1ccc(O)c(O)c1	–	> 50	–	> 50	–	> 50	–	–	–	–
Oc1ccc(/C(Cc2ccc(F)cc2)=N\c2ccc(Br)cc2)c(O)c1	3.12 (≈ 7.81 µM)	> 50	50 (≈ 125 µM)	> 50	6.25 (≈ 15.6 µM)	> 50	50 (≈ 125 µM)	8.3	–	–
Oc1ccc(/N=C(/Cc2ccc(Cl)cc2)c2ccc(O)c(O)c2)cc1	25 (≈ 70.7 µM)	> 50	50 (≈ 141 µM)	> 50	50 (≈ 141 µM)	> 50	50 (≈ 141 µM)	–	–	–
Oc1ccc(/C(Cc2ccc(F)cc2)=N\c2ccc(Cl)cc2)c(O)c1	1.56 (≈ 4.39 µM)	> 50	50 (≈ 141 µM)	> 50	1.56 (≈ 4.39 µM)	> 50	50 (≈ 141 µM)	3.9	–	–
O=[N+]([O-])c1ccc(/N=C(/Cc2ccc(Cl)cc2)c2ccc(O)c(O)c2)cc1	25 (≈ 65.3 µM)	> 50	12.5 (≈ 32.7 µM)	> 50	25 (≈ 65.3 µM)	> 50	25 (≈ 65.3 µM)	–	–	–
CC(=O)Oc1ccccc1C(=O)O [ASPIRIN]	–	–	–	–	–	–	–	–	Non-toxic	Active
O=[N+]([O-])c1ccc(/N=C(/Cc2ccc(Cl)cc2)c2ccc(O)cc2O)cc1	6.25 (≈ 16.3 µM)	> 50	12.5 (≈ 32.7 µM)	> 50	6.25 (≈ 16.3 µM)	> 50	25 (≈ 65.3 µM)	8.7	–	–

SMILES	MIC (Escherichia coli) [µg/mL]	MIC (Aspergillus niger) [µg/mL]	MIC (Staphylococcus aureus) [µg/mL]	MIC (Candida albicans) [µg/mL]	MIC (Pseudomonas aeruginosa) [µg/mL]	MIC (Trichophyton rubrum) [µg/mL]	MIC (Bacillus subtilis) [µg/mL]	IC50 [1] [µM]	Activity (AGS [2])	inhibition (AGS [3])
CC1(C)S[C@@H]2[C@H](NC(=O)Cc3ccccc3)C(=O)N2[C@H]1C(=O)O [PENICILLIN G]	6.25 (≈ 18.7 µM)	–	1.56 (≈ 4.67 µM)	–	6.25 (≈ 18.7 µM)	–	1.56 (≈ 4.67 µM)	–	–	–
O=C(Cc1ccc(F)cc1)c1ccc(O)c(O)c1O	–	> 50	–	> 50	–	> 50	–	–	–	–
Oc1ccc(/C(Cc2ccc(F)cc2)=N\c2ccc(Cl)cc2)cc1O	6.25 (≈ 17.6 µM)	> 50	25 (≈ 70.3 µM)	> 50	6.25 (≈ 17.6 µM)	> 50	25 (≈ 70.3 µM)	–	–	–
Cc1ccc(/N=C(/Cc2ccc(Cl)cc2)c2ccc(O)c(O)c2)cc1	25 (≈ 71.1 µM)	> 50	50 (≈ 142 µM)	> 50	50 (≈ 142 µM)	> 50	50 (≈ 142 µM)	–	–	–
O=[N+]([O-])c1ccc(/N=C(/Cc2ccc(F)cc2)c2ccc(O)cc2O)cc1	6.25 (≈ 17.1 µM)	> 50	50 (≈ 136 µM)	> 50	12.5 (≈ 34.1 µM)	> 50	50 (≈ 136 µM)	28.7	–	–
Cc1ccc(/N=C(/Cc2ccc(F)cc2)c2ccc(O)c(O)c2O)cc1	50 (≈ 142 µM)	> 50	50 (≈ 142 µM)	> 50	50 (≈ 142 µM)	> 50	50 (≈ 142 µM)	–	–	inactive
O=C(Cc1ccc(Cl)cc1)c1ccc(O)c(O)c1O	–	> 50	–	> 50	–	> 50	–	–	–	–
O=C(Cc1ccc(Cl)cc1)c1ccc(O)cc1O	–	> 50	–	> 50	–	> 50	–	–	–	–
Oc1ccc(/N=C(/Cc2ccc(F)cc2)c2ccc(O)cc2O)cc1	12.5 (≈ 37.1 µM)	> 50	25 (≈ 74.1 µM)	> 50	25 (≈ 74.1 µM)	> 50	50 (≈ 148 µM)	–	–	–
Cc1ccc(/N=C(/Cc2ccc(F)cc2)c2ccc(O)cc2O)cc1	25 (≈ 74.5 µM)	> 50	25 (≈ 74.5 µM)	> 50	25 (≈ 74.5 µM)	> 50	25 (≈ 74.5 µM)	35.3	–	–
Oc1ccc(/N=C(/Cc2ccc(F)cc2)c2ccc(O)c(O)c2)cc1	50 (≈ 148 µM)	> 50	50 (≈ 148 µM)	> 50	50 (≈ 148 µM)	> 50	25 (≈ 74.1 µM)	–	–	–
Oc1ccc(/N=C(/Cc2ccc(Cl)cc2)c2ccc(O)c(O)c2O)cc1	25 (≈ 67.6 µM)	> 50	25 (≈ 67.6 µM)	> 50	50 (≈ 135 µM)	> 50	50 (≈ 135 µM)	–	–	–
Oc1ccc(/C(Cc2ccc(F)cc2)=N\c2ccc(Cl)cc2)c(O)c1O	12.5 (≈ 33.6 µM)	> 50	50 (≈ 134 µM)	> 50	12.5 (≈ 33.6 µM)	> 50	50 (≈ 134 µM)	–	–	–
Oc1ccc(/C(Cc2ccc(Cl)cc2)=N\c2ccc(Br)cc2)c(O)c1O	12.5 (≈ 28.9 µM)	> 50	50 (≈ 116 µM)	> 50	25 (≈ 57.8 µM)	> 50	50 (≈ 116 µM)	–	–	–
Cc1ccc(/N=C(/Cc2ccc(Cl)cc2)c2ccc(O)c(O)c2O)cc1	50 (≈ 136 µM)	> 50	25 (≈ 68 µM)	> 50	50 (≈ 136 µM)	> 50	25 (≈ 68 µM)	–	–	–
Oc1ccc(/C(Cc2ccc(Cl)cc2)=N\c2ccc(Br)cc2)cc1O	12.5 (≈ 30 µM)	> 50	25 (≈ 60 µM)	> 50	12.5 (≈ 30 µM)	> 50	25 (≈ 60 µM)	–	–	–
Oc1ccc(/C(Cc2ccc(F)cc2)=N\c2ccc(Br)cc2)cc1O	12.5 (≈ 31.2 µM)	> 50	50 (≈ 125 µM)	> 50	25 (≈ 62.5 µM)	> 50	25 (≈ 62.5 µM)	–	–	–
Oc1ccc(/C(Cc2ccc(F)cc2)=N\c2ccc(Br)cc2)c(O)c1O	25 (≈ 60.1 µM)	> 50	25 (≈ 60.1 µM)	> 50	25 (≈ 60.1 µM)	> 50	25 (≈ 60.1 µM)	–	–	–
Oc1ccc(/C(Cc2ccc(Cl)cc2)=N\c2ccc(Cl)cc2)c(O)c1O	12.5 (≈ 32.2 µM)	> 50	50 (≈ 129 µM)	> 50	25 (≈ 64.4 µM)	> 50	50 (≈ 129 µM)	–	–	–
